Results reported in ChEMBL document CHEMBL4477216, “Discovery and Optimization of Small Molecule Splicing Modifiers of Survival Motor Neuron 2 as a Treatment for Spinal Muscular Atrophy” (J Med Chem, 2016).

Assays:
[1] = Apparent permeability in human Caco2 cells; assay type: ADME, cell-based; conditions: Caco-2
Method in brief: (§1)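 Bidirectional permeability was measured across a Caco-2 cell monolayer. Papp was reported, and efflux was expressed as the B-A/A-B ratio.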

[2] = Efflux ratio of apparent permeability from basolateral to apical over apical to basolateral side in human Caco2 cells; assay type: ADME, cell-based; conditions: Caco-2; method in brief: as §1
[3] = Protein binding in human plasma; assay type: ADME, cell-free; conditions: read-out: PPB (converted)
[4] = AUC (0 to 6 hrs) in Sprague-Dawley rat at 10 mg/kg, po; assay type: ADME, organism-based; set-up: dose 10 mg/kg, time < 6 hr, route oral; conditions: in vivo
Method in brief: (§2)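 Male Sprague-Dawley rats got a single oral 10 mg/kg dose as a suspension in 0.5% hydroxypropyl methylcellulose with 0.1% Tween-80. Plasma was sampled at several time points up to 6 h post dose to give AUC0-6h. Total brain concentration was taken at 6 h to give the brain/plasma ratio.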

[5] = Ratio of drug level in brain to plasma of Sprague-Dawley rat at 10 mg/kg, po measured at 6 hrs; assay type: ADME, organism-based; conditions: brain and plasma, read-out: BPR; method in brief: as §2
[6] = AUC (0 to 24 hrs) in FVB.Cg-Tg(SMN2 delta 7 exon)4299Ahmb Tg(SMN2)89Ahmb Smn1tm1Msd/J mouse at 10 mg/kg, ip; assay type: ADME, organism-based; set-up: dose 10 mg/kg, time < 24 hr, route intraperitoneal; conditions: in vivo
Method in brief: (§3)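 Single 10 mg/kg IP dose given on postnatal day 9 to neonatal mice. Vehicle was 100% DMSO solution (2.5 mL/kg). Plasma and brain drug levels were measured, giving plasma AUC0-24h and the brain/plasma ratio.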

[7] = Ratio of drug level in brain to plasma of FVB.Cg-Tg(SMN2 delta 7 exon)4299Ahmb Tg(SMN2)89Ahmb Smn1tm1Msd/J mouse at 10 mg/kg, ip; assay type: ADME, organism-based; conditions: brain and plasma, read-out: BPR; method in brief: as §3
Mus musculus [8] = experiment: In vivo inhibition of mRNA splicing of human SMN2 exon 7 in FVB.Cg-Tg(SMN2 delta 7 exon)4299Ahmb Tg(SMN2)89Ahmb Smn1tm1Msd/J mouse assessed as increase in SMN protein level in brain administered as ip qd on postnatal day 3 to day 9 by HTRF assay; assay type: functional, organism-based
Method in brief: (§4)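 Homozygous Δ7 SMA mice were dosed IP once daily from PND3 to PND9 with compound or vehicle (100% DMSO solution, 2.5 mL/kg). Brain, spinal cord and quadriceps were homogenized in RIPA buffer with protease inhibitors. SMN was read by HTRF (anti-SMN d2 and Kryptate antibodies, overnight rt, 665/620 nm) and normalized to BCA total protein. Values are % change versus vehicle ±SD; 5-11 mice per group.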

Mus musculus [9] = experiment: In vivo inhibition of mRNA splicing of human SMN2 exon 7 in FVB.Cg-Tg(SMN2 delta 7 exon)4299Ahmb Tg(SMN2)89Ahmb Smn1tm1Msd/J mouse assessed as increase in SMN protein level in spinal cord administered as ip qd on postnatal day 3 to day 9 by HTRF assay; assay type: functional, organism-based; method in brief: as §4
Mus musculus [10] = experiment: In vivo inhibition of mRNA splicing of human SMN2 exon 7 in FVB.Cg-Tg(SMN2 delta 7 exon)4299Ahmb Tg(SMN2)89Ahmb Smn1tm1Msd/J mouse assessed as increase in SMN protein level in quadriceps administered as ip qd on postnatal day 3 to day 9 by HTRF assay; assay type: functional, organism-based; method in brief: as §4
Mus musculus [11] = experiment: In vivo inhibition of mRNA splicing of human SMN2 exon 7 in po dosed FVB.Cg-Tg(SMN2 delta 7 exon)4299Ahmb Tg(SMN2)89Ahmb Smn1tm1Msd/J mouse assessed as increase in survival time administered as bid on postnatal day 24; assay type: functional, organism-based
Method in brief: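 Δ7 SMA mice were dosed IP once daily from PND3 to PND23 with compound or vehicle in DMSO (2.5 mL/kg). From PND24 dosing was oral, twice daily, in 0.5% HPMC/0.1% Tween-80 at a higher daily dose. Survivors were counted daily to give median survival time and the fraction alive at study end.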

Mus musculus [12] = experiment: In vivo inhibition of mRNA splicing of human SMN2 exon 7 in FVB.Cg-Tg(SMN2 delta 7 exon)4299Ahmb Tg(SMN2)89Ahmb Smn1tm1Msd/J mouse assessed as increase in SMN protein level in brain at 0.1 mg/kg, ip qd administered on postnatal day 3 to day 9 by HTRF assay relative to control; assay type: functional; set-up: scale not given: the % may be the effect or the level left; method in brief: as §4
Mus musculus [13] = experiment: In vivo inhibition of mRNA splicing of human SMN2 exon 7 in FVB.Cg-Tg(SMN2 delta 7 exon)4299Ahmb Tg(SMN2)89Ahmb Smn1tm1Msd/J mouse assessed as increase in SMN protein level in brain at 0.3 mg/kg, ip qd administered on postnatal day 3 to day 9 by HTRF assay relative to control; assay type: functional; set-up: scale not given: the % may be the effect or the level left; method in brief: as §4
Mus musculus [14] = experiment: In vivo inhibition of mRNA splicing of human SMN2 exon 7 in FVB.Cg-Tg(SMN2 delta 7 exon)4299Ahmb Tg(SMN2)89Ahmb Smn1tm1Msd/J mouse assessed as increase in SMN protein level in brain at 1 mg/kg, ip qd administered on postnatal day 3 to day 9 by HTRF assay relative to control; assay type: functional; set-up: scale not given: the % may be the effect or the level left; method in brief: as §4
Mus musculus [15] = experiment: In vivo inhibition of mRNA splicing of human SMN2 exon 7 in FVB.Cg-Tg(SMN2 delta 7 exon)4299Ahmb Tg(SMN2)89Ahmb Smn1tm1Msd/J mouse assessed as increase in SMN protein level in spinal cord at 0.1 mg/kg, ip qd administered on postnatal day 3 to day 9 by HTRF assay relative to control; assay type: functional; set-up: scale not given: the % may be the effect or the level left; method in brief: as §4
Mus musculus [16] = experiment: In vivo inhibition of mRNA splicing of human SMN2 exon 7 in FVB.Cg-Tg(SMN2 delta 7 exon)4299Ahmb Tg(SMN2)89Ahmb Smn1tm1Msd/J mouse assessed as increase in SMN protein level in spinal cord at 0.3 mg/kg, ip qd administered on postnatal day 3 to day 9 by HTRF assay relative to control; assay type: functional; set-up: scale not given: the % may be the effect or the level left; method in brief: as §4
Mus musculus [17] = experiment: In vivo inhibition of mRNA splicing of human SMN2 exon 7 in FVB.Cg-Tg(SMN2 delta 7 exon)4299Ahmb Tg(SMN2)89Ahmb Smn1tm1Msd/J mouse assessed as increase in SMN protein level in spinal cord at 1 mg/kg, ip qd administered on postnatal day 3 to day 9 by HTRF assay relative to control; assay type: functional; set-up: scale not given: the % may be the effect or the level left; method in brief: as §4
Mus musculus [18] = experiment: In vivo inhibition of mRNA splicing of human SMN2 exon 7 in FVB.Cg-Tg(SMN2 delta 7 exon)4299Ahmb Tg(SMN2)89Ahmb Smn1tm1Msd/J mouse assessed as increase in SMN protein level in quadriceps at 0.1 mg/kg, ip qd administered on postnatal day 3 to day 9 by HTRF assay relative to control; assay type: functional; set-up: scale not given: the % may be the effect or the level left; method in brief: as §4
Mus musculus [19] = experiment: In vivo inhibition of mRNA splicing of human SMN2 exon 7 in FVB.Cg-Tg(SMN2 delta 7 exon)4299Ahmb Tg(SMN2)89Ahmb Smn1tm1Msd/J mouse assessed as increase in SMN protein level in quadriceps at 0.3 mg/kg, ip qd administered on postnatal day 3 to day 9 by HTRF assay relative to control; assay type: functional; set-up: scale not given: the % may be the effect or the level left; method in brief: as §4
Mus musculus [20] = experiment: In vivo inhibition of mRNA splicing of human SMN2 exon 7 in ip dosed FVB.Cg-Tg(SMN2 delta 7 exon)4299Ahmb Tg(SMN2)89Ahmb Smn1tm1Msd/J mouse assessed as increase in survival time administered as qd on postnatal day 3 to 23

SMILES	Papp [1]	efflux ratio [2]	fraction unbound [3]	AUC(0-t) at 6 h [4]	Kp at 6 h [5]	AUC(0-t) at 24 h [6]	Kp [7]	Activity (Mus musculus [8])	Activity (Mus musculus [9])	Activity (Mus musculus [10])	Activity (Mus musculus [11])	Activity (Mus musculus [12])	Activity (Mus musculus [13])	Activity (Mus musculus [14])	Activity (Mus musculus [15])	Activity (Mus musculus [16])	Activity (Mus musculus [17])	Activity (Mus musculus [18])	Activity (Mus musculus [19])	Activity (Mus musculus [20])
Cc1cn2nc(-c3cc(=O)n4cc(N5CCN(C)CC5)ccc4n3)cc2c(C)n1	7.5 ×10⁻⁶ cm/s	1.7	0.2	2100 ng·h/mL	1.6	6900 ng·h/mL	2.9	Dose-dependent effect	Dose-dependent effect	Dose-dependent effect	Dose-dependent effect	43%	61%	149%	26%	67%	123%	6%	33%	Dose-dependent effect
CCN1CCN(c2ccc3cc(-c4cn5cc(C)nc(C)c5n4)c(=O)oc3c2)C[C@@H]1C	1.2 ×10⁻⁶ cm/s	1.9	0.04	1100 ng·h/mL	19	3600 ng·h/mL	18	Dose-dependent effect	Dose-dependent effect	Dose-dependent effect	Dose-dependent effect	115%	194%		92%	164%		154%	147%	Dose-dependent effect
Cc1cn2cc(-c3cc4ccc(N5CCN(C)CC5)cc4c(=O)o3)nc2c(C)n1	1.2 ×10⁻⁶ cm/s	1.3	0.07	790 ng·h/mL	11	5000 ng·h/mL	17	Dose-dependent effect	Dose-dependent effect	Dose-dependent effect	Dose-dependent effect	66%	114%	345%	35%	98%	203%	14%	83%	Dose-dependent effect
